Assay results pooled from the literature.
Each line is one published result; the experiments were not run side by side.
Effect on: enzyme activity
Action: inhibitor
LCK: Tyrosine-protein kinase Lck (LCK, Homo sapiens, UniProt P06239)
LCK phosphorylated: Tyrosine-protein kinase Lck, phosphorylated (LCK, Homo sapiens, UniProt P06239)

FC(F)c1nc2ccccc2n1-c1nc(N2CCOCC2)nc(N2CCOCC2)n1 — remaining activity (LCK; 10 µM): 89%
Cc1ccc(C(=O)Nc2ccc(CN3CCN(C)CC3)c(C(F)(F)F)c2)cc1C#Cc1cnc2cccnn12 — remaining activity (LCK; 23.5 nM): 0.8%
CCN(CC)CCNC(=O)c1c(C)[nH]c(/C=C2\C(=O)Nc3ccc(Cl)cc32)c1C — remaining activity (LCK; 0.5 µM): 11.8%
Cc1sc(C(=O)NC2COC2)cc1-n1cc(NC(=O)Nc2c(F)cccc2Cl)cn1 — remaining activity (LCK; 10 µM): 46.5%
O=c1cc(-c2cccc3c2Sc2ccccc2S3)oc(N2CCOCC2)c1 — remaining activity (LCK; 0.5 µM): 98.1%
O=C(Nc1cnn(-c2csc(C(=O)NC3COC3)c2)c1)Nc1c(F)cccc1Cl — remaining activity (LCK; 5 µM): 94.2%
Nc1nc(NC2CCCCC2)sc1C(=O)c1ccccc1 — remaining activity (LCK; 10 µM): 86%
CCCOc1ccc(OC)c(F)c1C(=O)c1ccc(C(=O)N[C@@H]2CNC[C@H]2NC(=O)c2ccc3[nH]ncc3c2)cc1 — remaining activity (LCK phosphorylated; 10 µM): 18%
O=c1c2ccccc2[nH]c(=S)n1CCN1CCC(=C(c2ccc(F)cc2)c2ccc(F)cc2)CC1 — remaining activity (LCK; 0.5 µM): 99.5%
Cc1cnc(NC2CCOCC2)nc1-n1cnc(C(=O)NC(CN)c2cc(F)cc(Cl)c2)c1 (centres unmarked) — remaining activity (LCK phosphorylated; radiometric; 1 µM): 109%
COc1cc(Cl)c(C(=O)N[C@@H](CN[C@H]2CC[C@@H](N)CC2)Cc2ccc(C#N)cc2)cc1-c1ccc(CN[C@H](C)c2ccc(C)cc2)o1 — remaining activity (LCK phosphorylated; 1 µM): 85%
COc1cc(Nc2cnc(C#N)c(O[C@H](C)CN(C)C)n2)ncc1-c1cnn(C)c1 — remaining activity (LCK; radiometric; 10 µM): 20%
COc1cc2ncnc(Nc3cccc(Cl)c3)c2cc1OC — remaining activity (LCK; 0.5 µM): 74.9%
CC(C)(C)c1nc(-c2cccc(NS(=O)(=O)c3c(F)cccc3F)c2F)c(-c2ccnc(N)n2)s1 — remaining activity (LCK; radiometric; 1 µM): 38%
Nc1ncnc2occ(-c3ccc(NC(=O)Nc4cc(C(F)(F)F)ccc4F)cc3)c12 — remaining activity (LCK; 20 µM): 0.1%
COc1cc2c(N3CCN(C(=O)Nc4ccc(OC(C)C)cc4)CC3)ncnc2cc1OCCCN1CCCCC1 — remaining activity (LCK; 0.5 µM): 87.1%
CCN(CC)c1ccc(C2=NNC(=O)CC2C)cc1[N+](=O)[O-] (centres unmarked) — remaining activity (LCK phosphorylated; 10 µM): 104%
Cc1[nH]c(/C=C2\C(=O)Nc3ccc(F)cc32)c(C)c1C(=O)N[C@H]1CCN(C(=O)N(C)C)C1 — remaining activity (LCK; 0.1 µM): 87%
COc1cc(Nc2c(C#N)cnc3cc(OCCCN4CCN(C)CC4)c(OC)cc23)c(Cl)cc1Cl — remaining activity (LCK; 0.5 µM): 1.88%
Cc1ccc(NC(=O)c2ccc(C)c(C(F)(F)F)c2)cc1C#Cc1nn(C2CCC(O)CC2)c2ncnc(N)c12 (centres unmarked) — remaining activity (LCK; 10 µM): 0%
